Laboratory results from ChEMBL document CHEMBL1129282, “High-affinity partial agonist imidazo[1,5-a]quinoxaline amides, carbamates, and ureas at the gamma-aminobutyric acid A/benzodiazepine receptor complex” (J Med Chem, 1996).
Activity calls are given as the source filed them.

How the values were obtained:
[1] = target: GABA-A receptor; anion channel; test: Inhibition of [3H]flunitrazepam binding to GABA-A receptor of rat cortical membranes; format: cell membranes, Membrane
Rattus norvegicus [2] = test: Antagonistic activity against metrazole-induced clonic convulsions in rat after ip injection; format: functional
Rattus norvegicus [3] = species on record: Rattus norvegicus; test: In vitro [36Cl]-uptake in rat cerebrocortical synaptoneurosomes; format: functional; parameters: unit not given here
In short: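 Rat cerebrocortical synaptoneurosomes (1 mg protein) preincubated 5 min at 30 °C, then mixed with medium containing 0.2 µCi Na36Cl/mL, 118 mM NaCl, 5 mM KCl, 1.8 mM MgSO4, 20 mM Hepes/Tris pH 7.0, ± drug (methanol ≤0.4%). Uptake stopped after 5 s with ice-cold buffer, rapid filtration, four washes, radioactivity counted.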

[4] = target: GABA-A receptor; anion channel (Rattus norvegicus) (UniProt O09028+P15431+P18506+P18508+P19969+P20236+P23574+P23576+P28471+P28473+P30191+P62813+P63079+P63138+Q91ZM7+Q9ES14); settings: Brain, Brain membranes
Mus musculus [5] = test: Ethanol potentiation activity was measured as loss of righting reflex in male CF-1 mice after oral administration; format: functional
Mus musculus [6] = test: Ethanol potentiation activity was measured as loss of traction response in male CF-1 mice after oral administration; format: functional
Mus musculus [7] = species on record: Mus musculus; test: Acute electroshock physical dependence activity was evaluated; A=Active; format: functional, organism-based
In short: (§1)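 Male CF-1 mice, 10/group, dosed sc twice daily (0800, and 1600 at twice the 0800 dose) for 3 days. 24 h after last dose, iv flumazenil 2.5 mg/kg in 5% aqueous N,N-dimethylacetamide. Electroshock seizure threshold (MA50) measured 5 min later versus saline-treated, flumazenil-injected controls. Compound scored active if threshold lowered beyond control interval.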

Mus musculus [8] = test: In vivo antagonistic activity against benzodiazepine in mice after ip administration; format: functional
In short: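 Male CF-1 mice injected ip simultaneously with triazolam 1 mg/kg and test compound starting at […], in 0.25% aqueous methyl cellulose. Loss of traction scored 15 min later. Absence of triazolam effect indicated antagonism; lower doses at 0.5 log intervals then tested to establish ED50.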

[9] = target: T1, GABA-A receptor; alpha-1/beta-2/gamma-2 (Homo sapiens, UniProt P14867+P18507+P47870); test: Displacement of [3H]Flunitrazepam from GABA-A receptor alpha-1-beta-2-gamma-2 subunits expressed in Sf9 cells
T1 sequence (P14867 whole entry): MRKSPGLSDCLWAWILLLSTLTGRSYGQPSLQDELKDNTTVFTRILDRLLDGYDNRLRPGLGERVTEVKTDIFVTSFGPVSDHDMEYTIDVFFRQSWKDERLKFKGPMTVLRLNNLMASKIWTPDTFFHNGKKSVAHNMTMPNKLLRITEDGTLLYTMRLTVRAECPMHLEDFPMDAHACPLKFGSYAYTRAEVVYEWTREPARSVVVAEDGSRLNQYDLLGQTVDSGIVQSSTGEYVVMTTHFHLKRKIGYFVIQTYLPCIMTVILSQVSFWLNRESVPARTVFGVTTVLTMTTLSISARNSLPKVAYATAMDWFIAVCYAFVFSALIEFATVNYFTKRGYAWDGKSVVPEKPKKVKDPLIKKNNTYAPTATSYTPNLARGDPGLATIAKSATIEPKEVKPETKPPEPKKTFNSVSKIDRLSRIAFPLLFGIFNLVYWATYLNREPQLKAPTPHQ
T1 sequence (P47870 whole entry): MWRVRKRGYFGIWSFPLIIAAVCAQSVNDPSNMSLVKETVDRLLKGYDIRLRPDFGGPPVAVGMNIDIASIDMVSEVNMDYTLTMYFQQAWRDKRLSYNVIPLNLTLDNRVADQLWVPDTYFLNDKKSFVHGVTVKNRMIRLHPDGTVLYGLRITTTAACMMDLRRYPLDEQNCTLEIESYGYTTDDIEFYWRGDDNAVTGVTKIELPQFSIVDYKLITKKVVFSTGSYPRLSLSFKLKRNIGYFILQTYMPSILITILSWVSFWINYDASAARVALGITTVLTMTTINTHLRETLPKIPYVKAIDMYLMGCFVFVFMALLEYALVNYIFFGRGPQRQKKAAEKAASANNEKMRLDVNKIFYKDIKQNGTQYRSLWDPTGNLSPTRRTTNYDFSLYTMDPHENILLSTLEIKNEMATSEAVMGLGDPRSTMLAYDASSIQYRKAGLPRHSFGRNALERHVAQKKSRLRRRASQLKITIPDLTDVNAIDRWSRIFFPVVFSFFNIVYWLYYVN
T1 sequence (P18507 whole entry): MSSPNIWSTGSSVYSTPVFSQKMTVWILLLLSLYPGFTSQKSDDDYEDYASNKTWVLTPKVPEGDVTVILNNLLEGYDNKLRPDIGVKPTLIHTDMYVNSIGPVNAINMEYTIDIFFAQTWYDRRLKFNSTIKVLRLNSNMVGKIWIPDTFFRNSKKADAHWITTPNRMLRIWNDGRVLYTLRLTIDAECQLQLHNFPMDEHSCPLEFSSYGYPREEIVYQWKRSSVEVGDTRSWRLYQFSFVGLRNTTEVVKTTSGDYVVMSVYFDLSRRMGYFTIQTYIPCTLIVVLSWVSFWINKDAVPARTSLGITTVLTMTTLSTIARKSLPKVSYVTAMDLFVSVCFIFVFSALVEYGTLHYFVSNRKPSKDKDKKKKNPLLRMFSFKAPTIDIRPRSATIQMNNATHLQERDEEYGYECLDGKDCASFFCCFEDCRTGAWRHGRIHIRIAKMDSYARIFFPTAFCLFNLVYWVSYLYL

[10] = target: T2, GABA A receptor alpha-3/beta-2/gamma-2 (Homo sapiens, UniProt P18507+P34903+P47870); test: (§2) Displacement of [3H]flunitrazepam from GABA-A receptor alpha-3-beta-2-gamma-2 subunits expressed in Sf9 cells
T2 sequence (P47870 whole entry): T1 sequence (P47870 whole entry)
T2 sequence (P18507 whole entry): T1 sequence (P18507 whole entry)
T2 sequence (P34903 whole entry): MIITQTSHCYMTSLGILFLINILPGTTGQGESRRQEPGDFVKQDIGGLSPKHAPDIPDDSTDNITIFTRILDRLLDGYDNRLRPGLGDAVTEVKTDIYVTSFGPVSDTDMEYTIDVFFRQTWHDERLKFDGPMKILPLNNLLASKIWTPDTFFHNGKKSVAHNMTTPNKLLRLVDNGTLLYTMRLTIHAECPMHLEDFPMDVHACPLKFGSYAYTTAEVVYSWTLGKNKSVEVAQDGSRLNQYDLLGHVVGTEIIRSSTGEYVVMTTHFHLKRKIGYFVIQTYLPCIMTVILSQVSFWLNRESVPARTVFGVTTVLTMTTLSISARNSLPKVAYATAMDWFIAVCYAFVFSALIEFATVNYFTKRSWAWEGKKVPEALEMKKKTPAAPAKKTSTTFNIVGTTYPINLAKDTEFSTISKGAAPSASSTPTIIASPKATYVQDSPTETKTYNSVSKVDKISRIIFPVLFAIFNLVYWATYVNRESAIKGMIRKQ
In short: (§3)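 Membranes from Sf-9 cells infected (MOI 3) with baculoviruses for α1, α3 or α6 plus β2 and γ2 subunits, harvested 60 h postinfection. Binding in normal saline with 6 nM [3H]flunitrazepam (α1, α3) or [3H]Ro 15-4513 (α6), 50 µg membrane protein, varying test ligand. Incubated 60 min at 4 °C, filtered, scintillation counted.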

[11] = target: T1, GABA-A receptor; alpha-1/beta-2/gamma-2; test: Displacement of [3H]flunitrazepam from GABA-A receptor alpha-1-beta-2-gamma-2 subunits expressed in Sf9 cells; in short: as §3
[12] = target: T2, GABA A receptor alpha-3/beta-2/gamma-2; test: as §2; remark: listed apart in the source
In short: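 Sf-9 cells were co-infected with baculoviruses for α3, β2 and γ2 subunits at MOI 3 and harvested 60 h postinfection to prepare membranes. Binding used 6 nM [3H]flunitrazepam, 50 µg membrane protein and varying test ligand concentrations in normal saline (NaCl/KCl/MgCl2/CaCl2/Hepes, pH 7.2). Incubation ran 60 min at 4 °C, followed by glass-fibre filtration, four cold-saline washes and scintillation counting.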

Mus musculus [13] = species on record: Mus musculus; test: Acute electroshock physical dependence activity was evaluated; IA=Inactive; format: functional, organism-based; in short: as §1

Structure (SMILES)	Ki [1] [nM]	ED50 (Rattus norvegicus [2]) [mg/kg]	36Cl- uptake (Rattus norvegicus [3])	[35S] TBPS shift [4]	ED50 (Mus musculus [5]) [mg/kg]	ED50 (Mus musculus [6]) [mg/kg]	Activity (Mus musculus [7])	ED50 (Mus musculus [8]) [mg/kg]	Ki [9] [nM]	Ki [10] [nM]	A (Mus musculus [7])	Ki [11] [nM]	Ki [12] [nM]	Activity (Mus musculus [13])
O=C(N1CCCC1)N1Cc2c(-c3noc(C4CC4)n3)ncn2-c2cccc(F)c21	0.64	> 50	0.59	1										
CN(C)C(=O)N1Cc2c(-c3noc(C4CC4)n3)ncn2-c2cccc(Cl)c21	0.71	> 50	0.83	0.62										
CSC(=O)N1Cc2c(-c3noc(C4CC4)n3)ncn2-c2ccccc21	1.3	6.2	0.73	0.92	> 30	0.3	Active	> 30						
O=C(N1CCOCC1)N1Cc2c(-c3noc(C4CC4)n3)ncn2-c2ccc(F)cc21	0.68	6.2	1.1	0.96	> 30	2		1	0.3	0.7	Active			
CSC(=O)N1c2ccccc2-n2cnc(-c3noc(C4CC4)n3)c2C1(C)C	5.1	> 50	1	0.8										
O=C(c1ccc[nH]1)N1Cc2c(-c3noc(C4CC4)n3)ncn2-c2ccccc21	1.1	4.4	1.1	0.92										
CCNC(=O)N1Cc2c(-c3noc(C4CC4)n3)ncn2-c2ccccc21	3.5	5.3	0.22	0.72	> 30	> 30		> 30				4.5	15	inactive
O=C(N1CCCC1)N1Cc2c(-c3noc(C4CC4)n3)ncn2-c2ccc(Cl)cc21	1.1	0.6		0.93	> 30	0.4		> 30						inactive
CC1(C)c2c(-c3noc(C4CC4)n3)ncn2-c2ccccc2N1C(=O)N1CCCC1	2.9	> 50	0.5	0.84										
CNC(=O)N1Cc2c(-c3noc(C4CC4)n3)ncn2-c2ccccc21	2.8	11	0.53	0.95	11	2.7	Active	22						
